Sampled rows, rich in hits. Any-hit rate of the full collection: about 0.77%.
Furin inhibitor = human furin inhibition | 0.061% of 220,000 active | P09958 | purified furin, fluorogenic substrate cleavage | inhibition, % at 20 µM or 30 µM; in the data active = inhibition above about 25%
Target sequence (P09958 108-714 limits assumed): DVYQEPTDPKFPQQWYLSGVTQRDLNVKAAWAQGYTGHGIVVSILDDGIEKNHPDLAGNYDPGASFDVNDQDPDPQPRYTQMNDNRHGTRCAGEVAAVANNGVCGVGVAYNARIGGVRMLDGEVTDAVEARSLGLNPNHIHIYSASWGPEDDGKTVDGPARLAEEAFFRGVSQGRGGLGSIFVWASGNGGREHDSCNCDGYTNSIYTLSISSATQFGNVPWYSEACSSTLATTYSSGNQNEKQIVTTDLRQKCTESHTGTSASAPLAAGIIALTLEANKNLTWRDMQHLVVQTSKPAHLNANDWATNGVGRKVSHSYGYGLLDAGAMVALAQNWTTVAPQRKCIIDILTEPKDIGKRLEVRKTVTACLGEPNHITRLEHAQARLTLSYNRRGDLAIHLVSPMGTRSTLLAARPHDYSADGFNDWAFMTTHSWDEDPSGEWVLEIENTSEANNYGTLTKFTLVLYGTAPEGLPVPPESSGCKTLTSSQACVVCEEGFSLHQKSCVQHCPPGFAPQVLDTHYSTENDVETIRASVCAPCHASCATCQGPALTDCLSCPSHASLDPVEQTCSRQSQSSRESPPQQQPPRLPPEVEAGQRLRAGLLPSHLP
HMGR II inh = inhibitors of class II HMG-CoA reductase from Enterococcus faecalis; purified E. faecalis HMGR, NADPH absorbance 340 nm kinetic; inhibition, % at 10 µM; 0.41% of 190,000 active;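 active = inhibition above a set limit, the median over all tested compounds plus 3 SD, cut at about 9.5% in these data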;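 also: enzyme runs in reverse so mevalonate oxidation gives rising NADPH absorbance; 0% = complete reaction with DMSO and 100% = background rate lacking mevalonate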
ABCB1 inh = blocks JC-1 efflux by human ABCB1 transporter. inhibition, % at 6.6 µM. 0.067% of 190,000 active. CCRF-Adr cells, flow cytometry. AID 1326; in the data active = inhibition above about 40%;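 also: 0% = vehicle and 100% = reference inhibitor; higher value means more JC-1 retained so stronger ABCB1 efflux block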
Rad51 HR inh = Rad51 (human) homologous recombination inhibition; Q06609; hRad51 DNA strand exchange, fluorescence dequenching; inhibition, % at 10 µM; 0.085% of 200,000 active;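 active = inhibition above 40% at the single screening dose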;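 also: 0% = DMSO control wells and 100% = blanks with heterologous ssDNA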
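material = hRad51 filaments on single-stranded DNA | reagent = Donor/quencher-labelled 47-bp dsDNA substrate | compound = 10 µM final, single point | schedule = strand-exchange reaction 15 min at room temperature | measured by = fluorescein emission 520 nm, excitation 485 nm | read-out basis = % inhibition versus plate control and blank means | benchmarks = plate controls and plate blanks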
ABCG2 inh = human ABCG2 inhibition, ABCB1 as counter-screen; 0.1% of 190,000 active; IgMXP3 cells, JC-1 efflux, flow cytometry; inhibition, % at 6.6 µM;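 active = inhibition above 80%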;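 also: 0% = DMSO and 100% = nicardipine control wells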
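Test system: ABCG2 IgMXP3 and barcoded ABCB1 CCRF-Adr cell mix; Schedule: cells with compound and JC-1, 10 min at 25 °C, rotating, no wash; Technique: flow cytometry of retained JC-1 fluorescence; Measure: % inhibition of efflux relative to nicardipine and DMSO; Controls: nicardipine high and DMSO low controls.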
PERK inh = inhibitors of human PERK kinase; 0.17% of 220,000 active; CHO PERK-DD fusion, SEAP luminescence translation reporter; AID 1416; inhibition, % at 5.6 µM; Q9NZJ5;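 active = inhibition above the mean inhibition of all tested compounds plus 3 SD, set separately per screening campaign, cut at about 2.9% in these data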;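 also: PERK kinase domain activated by AP20187 dimerizer at 100 nM; 0% = DMSO with dimerizer and 100% = rapamycin at 8.4 µM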
The depositor's hits bear a star; i = inactive; · = no result shown; + = active, no number.

SMILES	Furin inhibitor	HMGR II inh	ABCB1 inh	Rad51 HR inh	ABCG2 inh	PERK inh
Cc1onc(-c2ccccc2)c1C(=O)N/N=C/C=C/c1ccccc1	2.3	·	·	9.4	·	-0.9
CC1(C)CC(=O)C=C(NNC(=O)c2ccccc2O)C1	-33.0	-3.0	0.3	96.1*	1.1	0.4
CC1(C)Cc2c(C#N)c(NCc3ccco3)nc(-c3ccco3)c2CO1	-3.0	12.3*	0.4	1.4	1.4	0.0
COc1ccc(CCNC(=O)c2ccc(N3CCCC3=O)cc2)cc1OC	26.3*	-7.1	0.7	0.4	9.2	0.7
Cc1cccc(CN2CCN(Cc3cccc(-n4cccn4)c3)CC2CCO)n1 (stereo not given)	-18.3	-2.4	2.0	-11.2	1.7	-0.1
CCOc1ccc(CNC(=O)CCS(=O)(=O)Cc2cccc(Cl)c2)cc1OC	-26.0	0.5	0.7	40.8*	12.6	1.0
Cc1cccc(C(=O)NC2CCN(C(=O)Nc3ccccc3C)CC2)c1	-12.4	14.1*	0.3	-3.3	1.6	-0.3
C=CC#CC[N+]1(CC#Cc2ccccc2)CCOCC1	-16.8	0.5	0.3	63.9*	3.2	0.5
CCC(=O)NCCc1cc2ccc(C)cc2[nH]c1=O	-27.2	0.9	0.2	-2.6	0.8	3.3*
Cc1cc(SCNC(=O)c2ccccc2)nc(C(C)C)n1	-22.7	0.5	0.1	6.1	-0.1	-0.4
CC(=O)C1=C(Nc2ccccc2)CC(C)(O)C(C(C)=O)C1c1ccccc1 (stereo not given)	-20.6	·	·	-19.9	·	1.8
CCOC(=O)C(C(=O)OCC)c1cc(Br)c2noc3c2c1C(=O)c1ccccc1-3	-8.9	-6.9	156.0*	i	+	0.2
CC(C)(C)n1nnnc1SCC(=O)Nc1nn(-c2ccccc2)nc1C(N)=O	-21.4	10.0*	0.6	-0.4	1.4	-0.1
CCOC(=O)C1CCN(C(=O)c2c(-c3c(Cl)cccc3Cl)noc2C)CC1	-16.7	-2.6	1.6	9.0	2.6	-0.9
COCCNCC1C(Oc2ccc(Cl)cc2)C(=O)N1c1ccccc1C (stereo not given)	-24.2	-5.1	0.9	4.6	2.0	-0.3
Cc1cccc(OCC(=O)NNC(=O)CSc2ncc(C#N)c(N)n2)c1	-21.8	4.8	0.1	-8.0	0.2	0.7
COc1cccc(C2NC(=O)NC(O)(C(F)(F)F)C2C(=O)c2cccnc2)c1OC (stereo not given)	-12.2	18.7*	-0.2	-0.3	0.3	-0.1
C=C(C)C(=O)Nc1cccc(C2=NOC3(C2)C[C@@H](C(N)=O)N(C(=O)/C=C/C=C/C)C3)c1 (stereo not given in full)	-23.5	·	·	3.7	·	·
COc1ccccc1NC(=S)N1CCCc2ccccc21	-27.9	16.1*	-0.1	-0.3	0.4	0.4
Cc1cc(C)nc(SCNC(=O)c2ccccc2)n1	-12.8	11.2*	0.2	-5.3	3.4	1.0
CCC(CO)[n+]1c(C)cc(/C=C2\Sc3ccccc3N2Cc2ccccc2)cc1C (stereo not given)	28.6*	-6.2	-1.1	-161.2	-3.5	-0.5
COc1ccc(NS(=O)(=O)c2ccc(NC(=O)C(CCSC)NC(N)=O)cc2)cc1 (stereo not given)	-22.9	·	·	41.7*	·	1.1
Cc1cc[n+](-c2nc([O-])n(-c3ccccc3)c2C=O)cc1	-15.8	·	·	·	·	0.7
O=C(NCc1ccccc1F)C1CCCN1C(=O)NCc1ccccc1 (stereo not given)	-2.0	2.2	1.5	-2.3	4.5	0.9
O=C(CN1CCN(Cc2ccccc2)CC1)N/N=C/c1c[nH]c2ccccc12	-26.6	4.9	-0.3	7.5	0.3	0.0
SMILES	Furin inhibitor	HMGR II inh	ABCB1 inh	Rad51 HR inh	ABCG2 inh	PERK inh
O=C1CC(=C2c3ccccc3-c3ccccc32)C(=O)N1CCCCN1CCN(c2ccccc2)CC1	28.3*	2.9	3.3	2.5	9.7	-0.3
COc1ccc(C2(CNS(=O)(=O)c3ccccc3)CCOCC2)cc1	-16.8	-0.4	0.0	-8.8	-1.9	-0.8
COc1ccc(Oc2nc(C)cc(C)c2S(C)(=O)=O)cc1	-18.2	-0.5	1.2	·	5.3	1.9
CCOC(=O)N1CCN(c2c(-c3ccc(C)cc3)c(=O)c2=O)CC1	-11.0	6.5	2.0	80.4*	42.8	0.0
O=C(CSc1ccc(Cl)cc1)N/N=C/c1cccnc1	-4.4	-2.3	0.5	·	2.8	-0.9
Cc1cc(C(=O)CSc2cccc[n+]2[O-])c(C)n1-c1ccc(OC(F)F)cc1	-8.3	·	·	-3.0	·	0.1
CCN1/C(=C2\SC(=S)N(Cc3ccccc3)C2=O)Sc2ccccc21	0.4	-1.8	-0.9	-24.2	-3.8	0.9
Cn1cnnc1SCC(=O)Nc1ccc2c(c1)CCC2	-12.8	-5.1	0.3	2.3	1.9	0.0
Cc1ccc(NC(=O)C(=O)NNC(=O)c2cccs2)cc1	-38.9	10.3*	0.1	6.5	0.8	0.6
CCN(CC)C(=S)NCCc1ccccc1	-14.6	11.8*	-2.5	-21.4	-1.1	0.1
COc1ccc(S(=O)(=O)NCCC(=O)NCc2ccc(F)cc2)cc1	28.9*	-4.3	0.3	·	1.0	0.9
Cc1ccc(NC(=O)c2cccs2)cc1	-17.6	-0.9	1.1	·	62.9	1.1
O=C(c1ccco1)N1CCN(c2ncnc3c2nnn3Cc2ccccc2Cl)CC1	-11.8	-5.9	3.1	-0.6	8.1	-1.2
CC1(C)CC(CC(=O)NC(=S)Nc2ccc([N+](=O)[O-])cc2)C(=O)O1 (stereo not given)	-19.0	0.6	-0.1	6.2	0.1	0.1
COc1ccc2[nH]c(C)cc(=O)c2c1	-22.4	-1.1	-0.1	0.8	-0.4	0.8
NC(=O)c1ccccc1N/C=C/C(=O)c1cccs1	-22.4	-0.9	0.2	-3.5	1.6	-0.1
CCC(Sc1nc(N)cc(N)n1)C(=O)O (stereo not given)	-0.6	-4.7	0.9	-5.4	3.0	-0.3
CC(C)(C)NC(=O)c1ccccc1-c1nc(-c2ccccc2Cl)no1	-11.6	-8.4	1.1	0.8	4.8	-0.5
COc1ccc2[nH]c3c(C)c4ccncc4c(C)c3c2c1	-8.7	·	·	47.5*	·	-1.2
CSc1ccc(N=Nc2c(C)[nH]n(C)c2=O)cc1	25.9*	·	·	6.8	·	-1.3
C/C(=N\NC(=O)COc1ccc(C#N)cc1)c1ccc(N2CCOCC2)cc1	7.3	-1.6	0.5	17.9	3.2	-0.3
COc1ccccc1-c1cc(C(F)(F)F)nc(S(=O)(=O)CCCC(=O)O)n1	-21.8	11.8*	0.7	6.5	2.8	-0.1
COc1ccc(NC(=O)CSc2nc3ccccc3cc2Cc2ccccc2)cc1	-18.7	-1.8	0.6	4.0	2.0	0.1
Oc1ccc2ccccc2c1Br	-31.5	-2.4	1.0	43.0*	2.2	2.7
Cc1ccc[n+](C(C)C(=O)Nc2ccc(C)c([N+](=O)[O-])c2)c1 (stereo not given)	-19.0	0.2	0.5	6.1	2.2	-0.3
C=C(C)Cn1c(-c2ccncc2)n[nH]c1=S	-22.8	19.3*	-0.8	-5.1	-1.0	0.6

Assay outcomes: PubChem BioAssay, several laboratories
